ChEMBL document CHEMBL1921722, “In vitro and in vivo evaluation of select kahalalide F analogs with antitumor and antifungal activities” (Bioorg Med Chem, 2011)

Assays:
Type in all cases: functional
[1] = tested on: SK-MEL-2; experiment: Cytotoxicity against human SK-MEL-2 cells by sulforhodamine B assay; conditions: for TGI: read-out: pTGI (converted)
How it was run: (§1)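 NCI Developmental Therapeutics Program 60-cell-line human tumor panel screen, run at NCI. A single-concentration pre-screen was followed by a five-concentration dose-response in 10-fold steps. GI50 is the concentration that reduces growth of treated cells to half that of untreated control cells. TGI is the concentration that completely halts growth.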

[2] = tested on: OVCAR-4; experiment: Cytotoxicity against human OVCAR4 cells by sulforhodamine B assay; conditions: for TGI: read-out: pTGI (converted); how it was run: as §1
[3] = tested on: OVCAR-5; experiment: Cytotoxicity against human OVCAR5 cells by sulforhodamine B assay; conditions: for TGI: read-out: pTGI (converted); how it was run: as §1
[4] = tested on: M14; experiment: Cytotoxicity against human M14 cells assessed as cell growth at 8 nM by sulforhodamine B assay relative to control; conditions: read-out: Activity
[5] = tested on: SNB-75; experiment: Cytotoxicity against human SNB75 cells assessed as cell growth at 8 nM by sulforhodamine B assay relative to control; conditions: read-out: Activity
[6] = tested on: NCI-H522; experiment: Cytotoxicity against human NCI-H522 cells assessed as cell growth at 8 nM by sulforhodamine B assay relative to control; conditions: read-out: Activity
[7] = tested on: A549; experiment: Cytotoxicity against human A549 cells assessed as cell growth at 8 nM by sulforhodamine B assay relative to control; conditions: read-out: Activity
How it was run: (§2)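 Run at NCI in the DTP 60-cell-line human tumor panel by standard procedure. Compounds were first screened at a single concentration, then tested at five tenfold-spaced concentrations. GI50 is the concentration reducing treated-cell growth to half that of untreated controls; TGI is the concentration completely halting growth.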

[8] = tested on: NCI-H522; experiment: Cytotoxicity against human NCI-H522 cells assessed as cell growth at 80 nM by sulforhodamine B assay relative to control; conditions: read-out: Activity
[9] = tested on: KM12; experiment: Cytotoxicity against human KM12 cells assessed as cell growth at 80 nM by sulforhodamine B assay relative to control; conditions: read-out: Activity
[10] = tested on: SNB-75; experiment: Cytotoxicity against human SNB75 cells assessed as cell growth at 80 nM by sulforhodamine B assay relative to control; conditions: read-out: Activity
[11] = tested on: SK-MEL-2; experiment: Cytotoxicity against human SK-MEL-2 cells assessed as cell growth at 80 nM by sulforhodamine B assay relative to control; conditions: read-out: Activity
[12] = tested on: OVCAR-3; experiment: Cytotoxicity against human OVCAR3 cells assessed as cell growth at 80 nM by sulforhodamine B assay relative to control; conditions: read-out: Activity
[13] = tested on: 786-0; experiment: Cytotoxicity against human 786-0 cells assessed as cell growth at 80 nM by sulforhodamine B assay relative to control; conditions: read-out: Activity; how it was run: as §2
[14] = tested on: MCF7; experiment: Cytotoxicity against human MCF7 cells assessed as cell growth at 80 nM by sulforhodamine B assay relative to control; conditions: read-out: Activity
[15] = tested on: K562; experiment: Cytotoxicity against human K562 cells assessed as cell growth at 800 nM by sulforhodamine B assay relative to control; conditions: read-out: Activity
[16] = tested on: EKVX; experiment: Cytotoxicity against human EKVX cells assessed as cell growth at 800 nM by sulforhodamine B assay relative to control; conditions: read-out: Activity
[17] = tested on: NCI-H23; experiment: Cytotoxicity against human NCI-H23 cells assessed as cell growth at 800 nM by sulforhodamine B assay relative to control; conditions: read-out: Activity
[18] = tested on: HT-29; experiment: Cytotoxicity against human HT-29 cells assessed as cell growth at 800 nM by sulforhodamine B assay relative to control; conditions: read-out: Activity
[19] = tested on: KM12; experiment: Cytotoxicity against human KM12 cells assessed as cell growth at 800 nM by sulforhodamine B assay relative to control; conditions: read-out: Activity
[20] = tested on: SK-MEL-28; experiment: Cytotoxicity against human SK-MEL-28 cells assessed as cell growth at 800 nM by sulforhodamine B assay relative to control; conditions: read-out: Activity
[21] = tested on: 786-0; experiment: Cytotoxicity against human 786-0 cells assessed as cell growth at 800 nM by sulforhodamine B assay relative to control; conditions: read-out: Activity; how it was run: as §2
[22] = tested on: UO-31; experiment: Cytotoxicity against human UO31 cells assessed as cell growth at 800 nM by sulforhodamine B assay relative to control; conditions: read-out: Activity
[23] = tested on: MDA-MB-231; experiment: Cytotoxicity against human MDA-MB-231 cells assessed as cell growth at 800 nM by sulforhodamine B assay relative to control; conditions: read-out: Activity
[24] = tested on: HL-60(TB); experiment: Cytotoxicity against human HL-60(TB) cells assessed as cell growth at 8 uM by sulforhodamine B assay relative to control; conditions: read-out: Activity
[25] = tested on: HOP-92; experiment: Cytotoxicity against human HOP92 cells assessed as cell growth at 8 uM by sulforhodamine B assay relative to control; conditions: read-out: Activity
[26] = tested on: U-251; experiment: Cytotoxicity against human U251 cells assessed as cell growth at 8 uM by sulforhodamine B assay relative to control; conditions: read-out: Activity
[27] = tested on: M14; experiment: Cytotoxicity against human M14 cells assessed as cell growth at 8 uM by sulforhodamine B assay relative to control; conditions: read-out: Activity
[28] = tested on: SK-MEL-2; experiment: Cytotoxicity against human SK-MEL-2 cells assessed as cell growth at 8 uM by sulforhodamine B assay relative to control; conditions: read-out: Activity
[29] = tested on: 786-0; experiment: Cytotoxicity against human 786-0 cells assessed as cell growth at 8 uM by sulforhodamine B assay relative to control; conditions: read-out: Activity; how it was run: as §2
[30] = tested on: A498; experiment: Cytotoxicity against human A498 cells assessed as cell growth at 8 uM by sulforhodamine B assay relative to control; conditions: read-out: Activity; how it was run: as §2
[31] = tested on: T47D; experiment: Cytotoxicity against human T47D cells assessed as cell growth at 8 uM by sulforhodamine B assay relative to control; conditions: read-out: Activity
[32] = tested on: HOP-62; experiment: Cytotoxicity against human HOP62 cells assessed as cell growth at 80 uM by sulforhodamine B assay relative to control; conditions: read-out: Activity
[33] = tested on: NCI-H460; experiment: Cytotoxicity against human NCI-H460 cells assessed as cell growth at 80 uM by sulforhodamine B assay relative to control; conditions: read-out: Activity
[34] = tested on: HT-29; experiment: Cytotoxicity against human HT-29 cells assessed as cell growth at 80 uM by sulforhodamine B assay relative to control; conditions: read-out: Activity
[35] = tested on: SK-MEL-5; experiment: Cytotoxicity against human SK-MEL-5 cells assessed as cell growth at 80 uM by sulforhodamine B assay relative to control; conditions: read-out: Activity
[36] = tested on: RXF 393; experiment: Cytotoxicity against human RXF393 cells assessed as cell growth at 80 uM by sulforhodamine B assay relative to control; conditions: read-out: Activity
[37] = tested on: K562; experiment: Cytotoxicity against human K562 cells by sulforhodamine B assay; conditions: for CC50: read-out: pLC50 (the source's name) (converted); for TGI: read-out: pTGI (converted); how it was run: as §1
[38] = tested on: HCC 2998; experiment: Cytotoxicity against human HCC2998 cells by sulforhodamine B assay
How it was run: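 Run by the NCI Developmental Therapeutics Program on its 60-line human tumour cell panel using the standard procedure. Compounds went through a single-concentration prescreen first, and those active by NCI criteria went on to a five-concentration growth-inhibition test. GI50 is the concentration that cuts growth of treated cells to half that of untreated control cells.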

[39] = tested on: SF-268; experiment: Cytotoxicity against human SF268 cells by sulforhodamine B assay
[40] = tested on: SF-295; experiment: Cytotoxicity against human SF295 cells by sulforhodamine B assay; conditions: for TGI: read-out: pTGI (converted); how it was run: as §1
[41] = tested on: LOX IMVI; experiment: Cytotoxicity against human LOXIMVI cells by sulforhodamine B assay; conditions: for TGI: read-out: pTGI (converted); how it was run: as §1

## C/C=C1\NC(=O)[C@H](Cc2ccccc2)NC(=O)[C@@H](C(C)C)NC(=O)[C@@H]([C@@H](C)CC)NC(=O)[C@H](NC(=O)[C@H](NC(=O)[C@H](CCCNCc2ccc(N3CCOCC3)cc2)NC(=O)[C@H]2CCCN2C(=O)[C@H](NC(=O)[C@@H](NC(=O)[C@@H](NC(=O)[C@H](NC(=O)CCCC(C)C)C(C)C)[C@@H](C)O)C(C)C)C(C)C)[C@@H](C)CC)[C@@H](C)OC(=O)[C@H](C(C)C)NC1=O
[1]
  GI50: 1510 nM
  TGI: 2880 nM
[2]
  GI50: 1230 nM
  TGI: 2820 nM
[3]
  GI50: 933 nM
  TGI: 2190 nM
[4]
  growth at 0.008 µM: 99%
[5]
  growth at 0.008 µM: 110%
[6]
  growth at 0.008 µM: 99%
[7]
  growth at 0.008 µM: 99%
[8]
  growth at 0.08 µM: 99%
[9]
  growth at 0.08 µM: 99%
[10]
  growth at 0.08 µM: 113%
[11]
  growth at 0.08 µM: 101%
[12]
  growth at 0.08 µM: 87%
[13]
  growth at 0.08 µM: 93%
[14]
  growth at 0.08 µM: 107%
[15]
  growth at 0.8 µM: 102%
[16]
  growth at 0.8 µM: 53%
[17]
  growth at 0.8 µM: 103%
[18]
  growth at 0.8 µM: 3%
[19]
  growth at 0.8 µM: -15%
[20]
  growth at 0.8 µM: 98%
[21]
  growth at 0.8 µM: 101%
[22]
  growth at 0.8 µM: 96%
[23]
  growth at 0.8 µM: 86%
[24]
  growth at 8 µM: -17%
[25]
  growth at 8 µM: -2%
[26]
  growth at 8 µM: -98%
[27]
  growth at 8 µM: -89%
[28]
  growth at 8 µM: -74%
[29]
  growth at 8 µM: -88%
[30]
  growth at 8 µM: -51%
[31]
  growth at 8 µM: -63%
[32]
  growth at 80 µM: -55%
[33]
  growth at 80 µM: 2%
[34]
  growth at 80 µM: 8%
[35]
  growth at 80 µM: -56%
[36]
  growth at 80 µM: -27%
[37]
  GI50: 4790 nM
  CC50: > 75900 nM
  TGI: 22900 nM
[38]
  LC50: 3310 nM
[38]; read-out: GI50
  GI50: 250 nM
[38]; read-out: TGI
  TGI: 877 nM
[38]; read-out: pGI50 (converted)
  GI50: 251 nM
[38]; read-out: pTGI (converted)
  TGI: 871 nM
[39]
  GI50: 1450 nM
[40]
  GI50: 1740 nM
  LC50: > 75900 nM
  TGI: 3890 nM
[41]
  GI50: 3160 nM
  LC50: 57500 nM
  TGI: 13500 nM

## C/C=C1\NC(=O)[C@H](Cc2ccccc2)NC(=O)[C@@H](C(C)C)NC(=O)[C@@H]([C@@H](C)CC)NC(=O)[C@H](NC(=O)[C@H](NC(=O)[C@H](CCCNCc2ccc(F)c(C)c2)NC(=O)[C@H]2CCCN2C(=O)[C@H](NC(=O)[C@@H](NC(=O)[C@@H](NC(=O)[C@H](NC(=O)CCCC(C)C)C(C)C)[C@@H](C)O)C(C)C)C(C)C)[C@@H](C)CC)[C@@H](C)OC(=O)[C@H](C(C)C)NC1=O
[1]
  GI50: 1410 nM
  TGI: 2690 nM
[2]
  GI50: 269 nM
  TGI: 955 nM
[3]
  GI50: 813 nM
  LC50: 3800 nM
  TGI: 1740 nM
[4]
  growth at 0.008 µM: 105%
[5]
  growth at 0.008 µM: 112%
[6]
  growth at 0.008 µM: 104%
[7]
  growth at 0.008 µM: 100%
[8]
  growth at 0.08 µM: 101%
[9]
  growth at 0.08 µM: 98%
[10]
  growth at 0.08 µM: 115%
[11]
  growth at 0.08 µM: 101%
[12]
  growth at 0.08 µM: 88%
[13]
  growth at 0.08 µM: 97%
[14]
  growth at 0.08 µM: 101%
[15]
  growth at 0.8 µM: 107%
[16]
  growth at 0.8 µM: 50%
[17]
  growth at 0.8 µM: 98%
[18]
  growth at 0.8 µM: -52%
[19]
  growth at 0.8 µM: -55%
[20]
  growth at 0.8 µM: 75%
[21]
  growth at 0.8 µM: 96%
[22]
  growth at 0.8 µM: 92%
[23]
  growth at 0.8 µM: 91%
[24]
  growth at 8 µM: -65%
[25]
  growth at 8 µM: -62%
[26]
  growth at 8 µM: -96%
[27]
  growth at 8 µM: -99%
[28]
  growth at 8 µM: -80%
[29]
  growth at 8 µM: -99%
[30]
  growth at 8 µM: -92%
[31]
  growth at 8 µM: -61%
[32]
  growth at 80 µM: -85%
[33]
  growth at 80 µM: 2%
[34]
  growth at 80 µM: 21%
[35]
  growth at 80 µM: -100%
[36]
  growth at 80 µM: -79%
[37]
  GI50: 1820 nM
  CC50: > 75900 nM
  TGI: 3890 nM
[38]
  LC50: 891 nM
[38]; read-out: GI50
  GI50: 172 nM
[38]; read-out: TGI
  TGI: 367 nM
[38]; read-out: pGI50 (converted)
  GI50: 174 nM
[38]; read-out: pTGI (converted)
  TGI: 363 nM
[39]
  GI50: 955 nM
[40]
  GI50: 1260 nM
  TGI: 2400 nM
[41]
  GI50: 1480 nM
  LC50: 4900 nM
  TGI: 2690 nM
